Screens deposited in PubChem by Broad Institute.
Rce1 inhib – blocks yeast Ras-converting enzyme; yeast membranes, quenched prenylated peptide cleavage fluorescence; Q03530; calls only; 290,000 compounds, 0.27% hits;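 active = fall in fluorescence gain of 50% or more versus controls, with final raw signal at or below 3038400; inconclusive = same 50% fall but final raw signal above 3038400; inactive = fall in fluorescence gain under 50%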
Target sequence (Q03530 whole entry, looked up): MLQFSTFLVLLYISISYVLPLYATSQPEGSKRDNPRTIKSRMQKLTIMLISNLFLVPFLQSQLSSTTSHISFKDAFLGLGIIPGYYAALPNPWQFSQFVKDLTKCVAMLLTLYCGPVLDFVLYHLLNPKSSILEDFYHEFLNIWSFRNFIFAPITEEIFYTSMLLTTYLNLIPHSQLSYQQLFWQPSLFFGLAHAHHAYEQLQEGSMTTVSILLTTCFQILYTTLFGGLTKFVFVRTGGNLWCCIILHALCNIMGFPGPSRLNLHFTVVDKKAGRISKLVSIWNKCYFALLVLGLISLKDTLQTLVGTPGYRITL
ARNT-TACC3 inh – disruptors of human ARNT/TACC3 interaction; inhibition, % at 9.99 µM; 390,000 compounds, 0.66% hits; AlphaScreen His-ARNT PAS-B/GST-TACC3 binding, luminescence; TACC3 fragment carries E629A point mutation;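 active = mean inhibition of replicates at least 50% and at least half of replicates each reaching 50%; inconclusive = half or more replicates reach 50% but mean below 50%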
CAL PDZ FP-1 – blocks peptide binding to the human CAL PDZ domain; Q9HD26; 300,000 compounds, 0.92% hits; purified CAL PDZ, TMR-peptide fluorescence polarization, 1 h; inhibition, % at 24.9 µM;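 active = mean inhibition of at least 30% with at least half of replicates also reaching 30%; inconclusive = no clear call, values can overlap the other calls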
CAL PDZ FP-2 – inhibitors of human CAL PDZ peptide binding. Q9HD26. purified CAL PDZ, TMR-peptide fluorescence polarization, 1 h. inhibition, % at 20 µM. 330,000 compounds, 0.02% hits. AID 504414;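 active = highest replicate inhibition of at least 40%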
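Test system: purified CerCALP PDZ construct; Compound dosing: one concentration, 20 µM compound; Also added: TMR-labelled reporter peptide T*-PRC34 bound in PDZ groove; Read-out: inhibition from polarization loss; Controls: unlabelled peptide and DMSO controls; Signal: FP readout, S and P plane fluorescence; Incubation: 1 h at RT.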
AI-2 QS mod – modulators of Vibrio harveyi AI-2 quorum sensing system | Vibrio harveyi JMH597 AI-2 luminescence/OD600 ratio, 9 h; active compounds read low; strain lacks LuxN and CqsS sensors; 0 = neutral-control median | activity change, % at 7.5 µM | 300,000 compounds, 0.4% hits | AID 2094; in the data active = activity change below about -75%, passing the limit was not always enough; inconclusive = no clear call, values can overlap the other calls;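 also: luminescence divided by OD600 gain over 9 h not by final OD600 alone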
A number is an active result; 0 = inactive; ? = inconclusive; - = not tested or not shown; + = active, no number. Rows were chosen to be rich in hits. Some 1.7% of all compounds tested hit in one or more screens of this group.

SMILES	Rce1 inhib	ARNT-TACC3 inh	CAL PDZ FP-1	CAL PDZ FP-2	AI-2 QS mod
C[C@@H]1CN([C@H](C)CO)C(=O)Cc2cc(NS(C)(=O)=O)ccc2O[C@H]1CN(C)Cc1ccc(C(F)(F)F)cc1	-	0	-	-	-
Cc1ccsc1C(=O)N/N=C/C=C/c1ccccc1[N+](=O)[O-]	0	0	79	0	0
NNC(=O)c1ccc(CSc2cccc3cccnc23)cc1	0	0	0	0	0
COCc1nnc(NC(=O)c2ccc(S(=O)(=O)N3CCCC3)cc2)o1	0	49	0	0	0
Cc1cccc(NS(=O)(=O)c2cc(NC(=O)CC(=O)c3ccc([N+](=O)[O-])cc3)ccc2C)c1	0	-	-	-	0
Cc1ccc(C(=O)NC(=S)NNC(=O)c2ccc([N+](=O)[O-])cc2)cc1	0	0	-	0	-86
CC(C)N=c1scc(-c2cccs2)n1/N=C/c1ccc(O)c(O)c1O	-	59	0	0	-
O=C(N/N=C/c1cccc2cccnc12)c1ccccc1O	0	72	0	0	0
NC(=O)c1c(NC(=O)c2ccccc2F)sc2c1CCCC2	0	0	77	0	0
CN(CC(=O)Nc1ccccc1Br)C(=O)c1ccc2c(=O)n3c(nc2c1)CCC3	-	0	0	0	-
O=C(NCCCN1CCOCC1)c1cc(C(=O)C2CCCCC2)c[nH]1	0	0	0	0	0
COc1cc([N+](=O)[O-])cc(/C=N/NC(=O)c2cccnc2)c1O	0	72.9	0	0	0
COc1ccc(C(=O)CSc2nnc(CNC(=O)c3ccccc3)o2)cc1	0	0	52	0	0
CCOC(=O)C1=C(CC)Nc2ccccc2N=C1NC(=O)c1ccc(OC)c(S(=O)(=O)N2CCCCC2C)c1 (centres undefined)	0	0	-	0	0
CC1CCN(CCCn2c(=S)[nH]c3c(sc4ccccc43)c2=O)CC1	0	0	50	0	0
COc1ccc(OC)c(/C=N/Nc2nncn2/N=C/c2cc(OC)ccc2OC)c1	0	0	0	0	0
Cc1ccc(C)c(N2CCN(C3CCCCC3NS(=O)(=O)c3ccccc3)CC2)c1 (centres undefined)	0	0	0	0	0
CCOCCCn1c(=NC(=O)c2ccco2)c(C(=O)OCC)cc2c(=O)n3cccc(C)c3nc21	0	0	0	0	0
Cc1ccc(Nc2nc(-c3ccc(S(=O)(=O)N4CCOCC4)cc3)cs2)cc1Cl	+	0	0	0	0
O=C(CNc1ccc2ccccc2c1)N/N=C/c1ccc([N+](=O)[O-])o1	0	0	0	0	-92.3
CO[C@H]1CN(C)C(=O)c2ccc(NC(C)=O)cc2OC[C@@H](C)N(Cc2ccc(F)cc2)C[C@H]1C	-	0	-	-	-
c1ccc(-c2nn[nH]n2)cc1	-	0	-	0	0
O=C(O)CNC(=O)CC1S/C(=N/N=C2/NC(=O)CS2)NC1=O (centres undefined)	0	57.8	0	0	0
O=C1NC(=O)/C(=C/c2ccc(N3CCOCC3)o2)N1	0	0	31	0	0
Cc1cc(F)ccc1NC(=O)CCc1c(C)nn(-c2ccc(N3CCCCC3)nn2)c1C	0	0	80	0	0
SMILES	Rce1 inhib	ARNT-TACC3 inh	CAL PDZ FP-1	CAL PDZ FP-2	AI-2 QS mod
C=CCNC(=O)/C(=C\c1ccco1)NC(=O)c1ccco1	0	0	64.8	0	0
CCn1c(SCC(=O)Nc2cc(NC(C)=O)ccc2OC)nnc1-c1ccccn1	0	50	0	0	0
CCCCOc1ccc(C(=O)N2CCCCCC2)cc1	0	0	0	0	0
CCCCN1CCc2c([nH]c3c(C)cccc23)C1=O	0	0	72	0	0
CCCc1cc(=O)n2[nH]c(C)c(-c3ccccc3)c2n1	+	-	0	0	0
CC(=O)c1ccccc1NC(=O)COC(=O)CCCN1C(=O)c2cccc3cccc(c23)C1=O	0	0	0	0	0
OC1(c2ccc3ccccc3c2)CCN(Cc2ccccc2)C1 (centres undefined)	0	0	38	0	0
CC(C)NC(=O)Nc1ccc2c(c1)C(=O)N([C@H](C)CO)C[C@H](C)[C@@H](CN(C)C(=O)NC1CCCCC1)OCCCC[C@H](C)O2	-	0	-	-	-
Cc1ccc(C(=O)CC(=O)COc2ccc(Cl)cc2)cc1	0	0	0	0	-79
CSCCC(NC(=O)c1ccccc1Cl)C(=O)Nc1ccc(C)c(S(=O)(=O)N2CCOCC2)c1 (centres undefined)	0	0	0	0	0
CC(C)NC(=O)Nc1ccc2c(c1)CC(=O)N([C@@H](C)CO)C[C@H](C)[C@@H](CN(C)S(=O)(=O)c1cccs1)O2	-	0	-	-	-
O=C(c1cc([N+](=O)[O-])ccc1N1CCOCC1)N1CCN(c2ccc([N+](=O)[O-])cc2)CC1	0	-	0	0	0
O=C(Nc1ccc2c(c1)nc1n2CCN(Cc2ccccc2)C1)c1cccs1	0	43	0	0	0
CCOc1ccc2nc(/N=C/c3c(C)[nH]n(-c4ccc(C)cc4)c3=O)sc2c1	0	0	0	0	0
CNC(=O)Cn1nc(C)c(S(=O)(=O)N2CCOCC2)c1C	-	-	50	0	-
NC(=O)NC(=O)CC1S/C(=N/N=C2\CSC(=O)N2)NC1=O (centres undefined)	0	52.7	0	0	0
Cc1ccc(OCC(=O)NCCc2c[nH]c3ccccc23)cc1	0	0	0	0	0
N#CC(CCc1ccccc1[N+](=O)[O-])(CCc1ccccc1[N+](=O)[O-])C(N)=O	-	0	53	0	-
Cc1ccc(C2C(C(=O)O)c3ccccc3C(=O)N2C)c(C)c1 (centres undefined)	0	0	0	0	0
CCOC(=O)C(NC(=O)c1cccnc1)(Nc1cccc(C)n1)C(F)(F)F (centres undefined)	0	0	0	0	0
C[C@@H](O)C#Cc1ccc([C@@H]2[C@H]3CN(CC4CCOCC4)CCCCN3[C@H]2CO)cc1	-	0	-	-	-
CO[C@H]1CN(C)C(=O)c2cc(NC(=O)NC3CCCCC3)ccc2OC[C@@H](C)N(CC2CC2)C[C@H]1C	-	0	-	-	-
C[C@@H]1CCCCO[C@H](CN(C)S(=O)(=O)c2cn(C)cn2)[C@@H](C)CN([C@H](C)CO)C(=O)c2cc(NC(=O)CCCN(C)C)ccc2O1	-	0	-	-	-
Cc1nc2ccc(C(=O)OCc3ccccc3Br)cc2nc1C	0	0	0	0	0
O=C(O)c1cccc(-n2nnnc2SCc2ccccc2Cl)c1	0	0	0	0	0
SMILES	Rce1 inhib	ARNT-TACC3 inh	CAL PDZ FP-1	CAL PDZ FP-2	AI-2 QS mod
COc1cc([N+](=O)[O-])cc(/C=N\NC(=O)C2COc3ccccc3O2)c1O (centres undefined)	0	71.6	0	0	?
CCn1c(C)nc2cc(C(=O)N/N=C/c3cccc(OC)c3O)ccc21	0	40.4	0	0	0
Cc1[nH]n(-c2ccccc2)c(=O)c1/C=N/NC(=O)C(C)C	0	70.0	-	0	0
Cc1c(NS(=O)(=O)c2cc(C(=O)NCc3cccnc3)ccc2Cl)c(=O)n(-c2ccccc2)n1C	-	0	82	0	-
CC(=O)N[C@@H](C)c1nc2ccccc2n1CCCN1CCN(c2nc(-c3ccc(C)cc3)cs2)CC1	+	0	0	0	0
COc1cccc(C(=O)Nc2nnc(SCC(=O)NC3CCCC3)s2)c1	+	0	0	0	0
NS(=O)(=O)c1ccc(NC(=O)COC(=O)CCCN2C(=O)c3cccc4cccc(c34)C2=O)cc1	-	0	60	0	-
CC(=O)C1=C(O)C(=O)N(c2ccccn2)C1c1ccc(Cl)cc1 (centres undefined)	0	0	-	0	0
Cc1ccc(S(=O)(=O)NCCNS(=O)(=O)c2ccc(C)cc2)cc1	0	0	56	-	0
O=C(Nc1ccccc1Oc1ccccc1)c1cc([N+](=O)[O-])ccc1Cl	0	0	0	0	0
O=C(Nc1nccs1)c1ccccc1N=Cc1ccccc1	?	0	59	0	0
N#CC(/C(=N/S(=O)(=O)c1cccs1)c1ccccc1)c1nc2ccccc2[nH]1 (centres undefined)	+	0	-	0	0
COc1cccc(-n2nnc(S(=O)(=O)c3ccc(C)cc3)c2N)c1	0	0	0	0	-92
